Assay results pooled from the literature.
Compare with care: the assays were run in different laboratories.
Target: Serine/threonine-protein kinase N1 (PKN1, Homo sapiens, UniProt Q16512)

CCOc1cc(-c2nncn2C)ccc1Nc1ncc2cc(C)nc(NCC(C)(C)C)c2n1 — inhibition (enzyme activity, inhibitor, FRET; 1 µM): < 15%
Cc1c(NC(=O)c2cc3c(s2)CCCC3)cccc1-c1cn(C)c(=O)c(Nc2ccc([C@@H]3C(=O)N(C)CCN3C)cc2)n1 — activity vs control (enzyme activity, inhibitor; 1 µM): 76%
CCN1CCC2(CC1)NC(=O)c1c(c3ccc(Cl)c(Cl)c3n1C)C2C#N (racemic) — ΔTm (thermal stability, DSF; 10 µM): 1 °C
C[C@H](c1ccnc(Nc2nc3ccc(-c4cc(N(C)C)ncn4)cc3[nH]2)c1)N1CCN(C(=O)CC(F)(F)F)CC1 — remaining binding (cell-free assay, competition with immobilised ligand; 0.1 µM): 100%
COc1cc2ncnc(Nc3ccc(F)c(Cl)c3)c2cc1OCCCN1CCOCC1 — remaining signal (cell-free assay; 0.5 µM): 105%
O=C(Nc1cnn(-c2csc(C(=O)NC3COC3)c2)c1)Nc1c(F)cccc1Cl — remaining activity (enzyme activity, inhibitor; 5 µM): 96.5%
CN(C)C1CCN(CC#Cc2nn(C3CCCC3)c3nc(NCc4ccccc4)ncc23)C1 (centres unmarked) — inhibition (enzyme activity, inhibitor, FRET; 10 µM): 4%
CN(C(=O)c1ccccc1)c1cc(N(C)c2ccc3c(c2)CCc2ccc(C(=O)NCCN4CCOCC4)cc2C3=O)ccc1F — remaining binding (cell-free assay, competition with immobilised ligand; 1 µM): 100%
C[S+]([O-])c1ccc(-c2nc(-c3ccncc3)c(-c3ccc(F)cc3)[nH]2)cc1 (centres unmarked) — remaining signal (cell-free assay; 0.5 µM): 96.5%
Cn1cncc1C1=CN(c2ncnc3[nH]cnc23)CCS1 — inhibition (enzyme activity, inhibitor, radiometric; 50 nM): 18.8%
C[C@H](NC(=O)c1cnc2n1[C@](C)(Cc1ccc(C#N)cc1)C(=O)N2c1cc(Cl)c(F)c(Cl)c1)C(=O)NC1(c2ccccn2)CC1 — remaining binding (cell-free assay, competition with immobilised ligand; 1 µM): 100%
C[C@@H](c1ccc2nccn2c1)n1nnc2ncc(-c3cnn(C)c3)nc21 — activity vs control (enzyme activity, inhibitor; 1 µM): 91%
CC(=O)c1c(NS(C)(=O)=O)c2cc(-c3ccc(Cl)cc3)c(-c3ccc(Cl)cc3Cl)nc2n(C)c1=O — remaining binding (cell-free assay, competition with immobilised ligand; 1 µM): 100%
N#Cc1cnc(Nc2cc(NC[C@H]3CNCCO3)c(C(F)(F)F)cn2)cn1 — activity vs control (enzyme activity, inhibitor; 1 µM): 86%
CN([C@@H]1CCc2c(CC(=O)O)c3ccccc3n2C1)S(=O)(=O)c1ccc(F)cc1 — remaining binding (cell-free assay, competition with immobilised ligand; 1 µM): 83%
Cc1c[nH]c2nc(Nc3ccc(N4CCN(C)CC4)c(F)c3)nc(-c3cccc(CC#N)c3)c12 — activity vs control (enzyme activity, inhibitor; 1 µM): 19%
CCCCNc1ncc2c(-c3ccc(F)cc3)nn(C[C@H]3CC[C@H](N)CC3)c2n1 — inhibition (target engagement in cells, inhibitor, chemoproteomics; 20 mM): -43.3%
Cc1c(Cn2c(C)nc3c(C(=O)O)cc(N4CCOCC4)cc32)cccc1C(F)(F)F — activity vs control (enzyme activity, inhibitor; 1 µM): 88%
CCOC(=O)c1cc2cc(-c3cc(C(=O)NCc4ccc(C(=O)O)cc4)nn3C)ccc2[nH]1 — remaining binding (cell-free assay, competition with immobilised ligand; 0.1 µM): 100%
Cc1cc(F)c(Nc2ncnc3cc(OCc4ccccc4)ccc23)cc1O.Cl — activity vs control (enzyme activity, inhibitor; 1 µM): 89%
CCCCN(CCCC)C(=O)CN1C[C@@H](c2cc(OC)c3c(c2)OCO3)[C@H](C(=O)O)[C@H]1CC(C)(C)CCC — remaining binding (cell-free assay, competition with immobilised ligand; 1 µM): 85%
CC(=O)c1c(C)c2cnc(Nc3ccc(N4CCNCC4)cn3)nc2n(C2CCCC2)c1=O.Cl — activity vs control (enzyme activity, inhibitor; 1 µM): 96%
CS(=O)(=O)Nc1cccc(-c2csc(NC(=O)CSc3nc4nccnc4c(=O)n3CCc3ccccc3)n2)c1 — inhibition (enzyme activity, inhibitor; 10 µM): -5%
